Laboratory results: ChEMBL document CHEMBL4304750, “Novel Anthraquinone Compounds Induce Cancer Cell Death through Paraptosis” (ACS Med Chem Lett, 2019)
Calls of active or inactive are those of the source. The rule behind the calls is not given here.

What was measured:
[1] = system: SMMC-7721; assay: Induction of cytoplasmic vacuolation in human SMMC7721 cells assessed as vacuolar cell formation and appearance of apoptotic cells at 3 to 10 uM incubated for 48 hrs by phase contrast microscopy; format: functional, cell-based
[2] = system: SMMC-7721; assay: Induction of cell vacuole formation in human SMMC7721cells at 5 uM incubated for 24 hrs by phase contrast microscopy; format: functional, cell-based
[3] = system: HepG2; assay: Induction of cell vacuole formation in human HepG2 cells at 5 uM incubated for 24 hrs by phase contrast microscopy; format: functional, cell-based
[4] = system: CNE-2; assay: Induction of cell vacuole formation in human CNE2 cells at 5 uM incubated for 24 hrs by phase contrast microscopy; format: functional, cell-based
[5] = system: HepG2; assay: Antiproliferative activity against human HepG2 cells assessed as reduction in cell viability incubated for 48 hrs by MTT assay; format: functional, cell-based
[6] = system: CNE; assay: Induction of cell vacuole formation in human CNE1 cells at 5 uM incubated for 24 hrs by phase contrast microscopy; format: functional, cell-based
[7] = system: SMMC-7721; assay: Induction of apoptosis with PS translocation in human SMMC7721 cells at 3 to 10 uM incubated for 48 hrs by Annexin V-FITC and propidium iodide staining based flow cytometry; format: functional, cell-based
How it was run: (§1)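 After 48 h treatment, SMMC-7721 cells were collected, stained with annexin V-FITC plus PI, and analysed by flow cytometry for PS externalization/apoptotic fraction.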

[8] = system: SMMC-7721; assay: Antiproliferative activity against human SMMC7721 assessed as reduction in cell viability incubated for 48 hrs by MTT assay; format: functional, cell-based
[9] = system: CNE-2; assay: Antiproliferative activity against human CNE2 cells assessed as reduction in cell viability incubated for 48 hrs by MTT assay; format: functional, cell-based
[10] = system: CNE; assay: Antiproliferative activity against human CNE1 cells assessed as reduction in cell viability incubated for 48 hrs by MTT assay; format: functional, cell-based
[11] = system: SMMC-7721; assay: Antiproliferative activity against human SMMC7721 cells assessed as decrease in cell viability incubated for 48 hrs by CCK-8 assay; format: functional, cell-based
How it was run: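 SMMC-7721 cells exposed 48 h to 3, 5 or 10 μM, then viability read by CCK-8 assay.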

[12] = system: SMMC-7721; assay: Induction of mitochondrial swelling, vacuoles and ridges disappearance and loss of mitochondrial and golgi apparatus structural integrity in human SMMC7721 cells at 5 uM incubated for 48 hrs by transmission electron microscopy; format: functional, cell-based
How it was run: (§2)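 SMMC-7721 cells incubated 48 h at 5 μM, alongside untreated control cells, then imaged by transmission electron microscopy. ER, mitochondria, Golgi, nucleus, membrane and autophagosomes/apoptotic bodies were inspected.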

[13] = system: SMMC-7721; assay: Induction of endoplasmic reticulum stress in human SMMC7721 cells assessed as increase in GRP78 expression at 3 uM by Western blot analysis; format: functional, cell-based; conditions: TDE = time-dependent effect
[14] = system: SMMC-7721; assay: Induction of cell morphological changes in human SMMC7721 cells assessed as appearance of small vacuoles in cytoplasm at 5 uM incubated for 48 hrs by transmission electron microscopy; format: functional, cell-based; how it was run: as §2
[15] = system: SMMC-7721; assay: Induction of paraptosis in human SMMC7721 cells assessed as increase in GRP78 expression by Western blot analysis; format: functional, cell-based
[16] = system: SMMC-7721; assay: Decrease in p62 expression level in human SMMC7721 cells by Western blot analysis; format: functional, cell-based
[17] = system: SMMC-7721; assay: Induction of endoplasmic reticulum vacuolation in human SMMC7721 cells assessed as nuclei shrank and appearance of vacuoles surrounded by positive ER-specific markers at 3 to 5 uM incubated for 48 hrs by ER-tracker red and Hoechst 33342 staining based laser scanning confocal microscopy; format: functional, cell-based
[18] = system: SMMC-7721; assay: Induction of cell morphological changes in human SMMC7721 cells assessed as appearance of smaller nucleus at 5 uM incubated for 48 hrs by transmission electron microscopy; format: functional, cell-based; how it was run: as §2
[19] = system: SMMC-7721; assay: Induction of cell morphological changes in human SMMC7721 cells assessed as autophagosome formation at 5 uM incubated for 48 hrs by transmission electron microscopy; format: functional, cell-based; how it was run: as §2
[20] = system: SMMC-7721; assay: Induction of paraptosis in human SMMC7721 cells assessed as increase in LC3-II/LC3-I expression ratio by Western blot analysis; format: functional, cell-based
[21] = system: HepG2; assay: Induction of cell vacuole formation in human HepG2 cells at 3 to 5 uM incubated for 48 hrs by phase contrast microscopy; format: functional, cell-based
[22] = system: SMMC-7721; assay: Induction of cell morphological changes in human SMMC7721 cells assessed as cytoplasmic loss at 3 to 10 uM incubated for 48 hrs by H and E staining based light microscopy; format: functional
How it was run: (§3)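 Haematoxylin-eosin staining of SMMC-7721 cells after 48 h treatment, examined by light microscopy.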

[23] = system: CNE-2; assay: Antiproliferative activity against human CNE2 cells assessed as reduction in cell viability incubated for 48 hrs by CCK-8 assay; format: functional, cell-based
[24] = system: SMMC-7721; assay: Induction of cell morphological changes in human SMMC7721 cells assessed as vacuole formation in mitochondria at 5 uM incubated for 48 hrs by transmission electron microscopy; format: functional, cell-based; how it was run: as §2
[25] = system: SMMC-7721; assay: Induction of cell morphological changes in human SMMC7721 cells assessed as appearance of concentrated nucleus at 5 uM incubated for 48 hrs by transmission electron microscopy; format: functional, cell-based; how it was run: as §2
[26] = system: SMMC-7721; assay: Inhibition of autophagosome formation in human SMMC7721 cells assessed as increase in p62 level at 3 uM incubated for 12 to 48 hrs by Western blot analysis; format: functional, cell-based
[27] = system: SMMC-7721; assay: Antiproliferative activity against human SMMC7721 assessed as reduction in cell viability incubated for 48 hrs by CCK-8 assay; format: functional, cell-based; conditions: SMMC-7721, 48 h
[28] = system: SMMC-7721; assay: Induction of endoplasmic reticulum vacuolation in human SMMC7721 cells assessed as increase in vacuole formation and entire ER cytoplasm occupied with vacuole with loss of cell contents at 3 to 5 uM incubated for 48 hrs by ER-tracker red and Hoechst 33342 staining based laser scanning confocal microscopy; format: functional
[29] = system: CNE; assay: Induction of cell vacuole formation in human CNE1 cells at 3 to 5 uM incubated for 48 hrs by phase contrast microscopy; format: functional, cell-based
[30] = system: CNE; assay: Antiproliferative activity against human CNE1 cells assessed as reduction in cell viability incubated for 48 hrs by CCK-8 assay; format: functional, cell-based
[31] = system: SMMC-7721; assay: Induction of cell morphological changes in human SMMC7721 cells assessed as appearance of ridges in mitochondria at 5 uM incubated for 48 hrs by transmission electron microscopy; format: functional, cell-based; how it was run: as §2
[32] = system: HepG2; assay: Antiproliferative activity against human HepG2 cells assessed as reduction in cell viability incubated for 48 hrs by CCK-8 assay; format: functional, cell-based
[33] = system: SMMC-7721; assay: Induction of cell cycle arrest in human SMMC7721 cells at 3 to 10 uM incubated for 48 hrs by propidium iodide staining based flow cytometry; format: functional
[34] = system: SMMC-7721; assay: Induction of cytoplasmic vacuolation in human SMMC7721 cells assessed as increase in number of vacuoles formation with shrinked volume of vacuoles at 3 to 10 uM incubated for 48 hrs by inverted phase contrast microscopy; format: functional, cell-based
[35] = system: SMMC-7721; assay: Induction of cell morphological changes in human SMMC7721 cells assessed as appearance of large vacuoles in cytoplasm at 5 uM incubated for 48 hrs by transmission electron microscopy; format: functional, cell-based; how it was run: as §2
[36] = system: CNE-2; assay: Induction of cell vacuole formation in human CNE2 cells at 3 to 5 uM incubated for 48 hrs by phase contrast microscopy; format: functional, cell-based
[37] = system: SMMC-7721; assay: Induction of cell morphological changes in human SMMC7721 cells assessed as formation of apoptotic bodies at 5 uM incubated for 48 hrs by transmission electron microscopy; format: functional, cell-based; how it was run: as §2
[38] = system: SMMC-7721; assay: Effect on cleaved caspase 3 level in human SMMC7721 cells at antiproliferative IC60 incubated for 12 to 48 hrs by Western blot analysis; format: functional, cell-based
How it was run: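 SMMC-7721 cells were treated 12, 24 and 48 h, with cisplatin as apoptosis positive control. Extracts were immunoblotted for procaspase-3 and cleaved caspase-3, with β-actin as loading control.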

[39] = system: SMMC-7721; assay: Induction of cell morphological changes in human SMMC7721 cells assessed as change in cell membrane structure at 5 uM incubated for 48 hrs by transmission electron microscopy; format: functional, cell-based; how it was run: as §2
[40] = system: SMMC-7721; assay: Induction of cell morphological changes in human SMMC7721 cells assessed as cell shrinkage at 3 to 10 uM incubated for 48 hrs by HE staining based light microscopy; format: functional; how it was run: as §3
[41] = system: SMMC-7721; assay: Induction of endoplasmic reticulum vacuolation in human SMMC7721 cells assessed as vacuole derivatization by expansion and swelling of rough ER with vacuoles wrapped in monolayer membranes with loss of ER structure integrity at 5 uM incubated for 48 hrs by transmission electron microscopy; format: functional, cell-based; how it was run: as §2
[42] = system: SMMC-7721; assay: Induction of cell morphological changes in human SMMC7721 cells assessed as swelling of mitochondria at 5 uM incubated for 48 hrs by transmission electron microscopy; format: functional, cell-based; how it was run: as §2
[43] = system: SMMC-7721; assay: Induction of cell morphological changes in human SMMC7721 cells assessed as nuclear chromatin pyknosis at 3 to 10 uM incubated for 48 hrs by H and E staining based light microscopy; format: functional; how it was run: as §3
[44] = system: SMMC-7721; assay: Increase in LC3-II/LC3-I expression ratio in human SMMC7721 cells at 3 uM incubated for 12 to 48 hrs by Western blot analysis; format: functional, cell-based
[45] = system: SMMC-7721; assay: Induction of apoptosis in human SMMC7721 cells assessed as viable cells with normal cell membrane at 10 uM incubated for 48 hrs by Annexin V-FITC and propidium iodide staining based flow cytometry; format: functional; how it was run: as §1
[46] = system: SMMC-7721; assay: Induction of cytoplasmic vacuolation in human SMMC7721 cells at 10 uM incubated for 48 hrs by phase contrast microscopy; format: functional, cell-based

O=C(OCCN1CCCCC1)c1cc(OCc2ccccc2)c2c(c1)C(=O)c1cccc(OCc3ccccc3)c1C2=O
Activity [1]: Active
Activity [2]: Active
Activity [3]: Active
Activity [4]: Active
inhibition [5]: Active
Activity [6]: Active
Activity [7]: Active
inhibition [8]: Active
inhibition [9]: Active
inhibition [10]: Active

O=C(NCCO)c1cc(OCc2ccccc2)c2c(c1)C(=O)c1cccc(OCc3ccccc3)c1C2=O
inhibition [11]: Dose-dependent effect
Activity [12]: Active
Activity [13]: Tde
Activity [14]: Active
Activity [15]: Active
inhibition [16]: inactive
Activity [17]: Active
Activity [18]: Active
Activity [19]: inactive
Activity [20]: Active
Activity [21]: Active
Activity [2]: Active
Activity [22]: Active
inhibition [23]: Active
Activity [24]: Active
Activity [3]: Active
Activity [4]: Active
Activity [25]: Active
inhibition [26]: Active
IC50 [27]: 1500 nM
Activity [28]: Active
Activity [29]: Active
inhibition [30]: Active
Activity [31]: inactive
inhibition [32]: Active
Activity [33]: inactive
Activity [34]: Active
Activity [6]: Active
Activity [35]: Active
Activity [36]: Active
Activity [7]: inactive
Activity [37]: inactive
Activity [38]: inactive
Activity [39]: inactive
Activity [40]: Active
Activity [41]: Active
Activity [42]: Active
Activity [43]: Active
Activity [44]: Active
Activity [45]: 22.42%

O=C1c2cccc(OCc3ccccc3)c2C(=O)c2c(OCc3ccccc3)cc(C(=O)N3CCN(CCO)CC3)cc21
Activity [2]: Active
Activity [3]: Active
Activity [4]: Active
inhibition [5]: Active
Activity [6]: Active
inhibition [8]: Active
inhibition [9]: Active
inhibition [10]: Active

O=C(O)c1cc(OCc2ccccc2)c2c(c1)C(=O)c1cccc(OCc3ccccc3)c1C2=O
Activity [15]: Active
inhibition [16]: inactive
Activity [20]: inactive
Activity [46]: Active

O=C(O)c1cc(O)c2c(c1)C(=O)c1cccc(O)c1C2=O
Activity [15]: inactive
inhibition [16]: inactive
Activity [20]: inactive
